In ChEMBL document CHEMBL3259728, “Design, synthesis and biological evaluation of some novel substituted quinazolines as antitumor agents” (2014):

What was measured:
Assay type in all cases: functional
[1] = Growth inhibition of human BT549 cells at 10 uM after 48 hrs by SRB assay; settings: BT-549, 48 h, read-out: GI
Outline: (§1)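 NCI primary one-dose screen. A single concentration of 10^-5 M was added to the cell culture, followed by 48 h incubation and an SRB protein-dye endpoint read spectrophotometrically. Results are growth percentage relative to untreated control cells, reported as % growth inhibition.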

[2] = system: MDA-MB-231; experiment: Growth inhibition of human MDA-MB-231 cells at 10 uM after 48 hrs by SRB assay; settings: MDA-MB-231, 48 h, read-out: GI
Outline: (§2)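 NCI-60 primary one-dose screen run at the US NCI, with human tumour lines from nine cancer types. Compound added once at 10^-5 M, followed by 48 h incubation. End point was sulforhodamine B protein staining read spectrophotometrically. Result given as percent growth of treated cells against untreated controls, reported as % growth inhibition.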

[3] = system: DU-145; experiment: Growth inhibition of human DU145 cells at 10 uM after 48 hrs by SRB assay; settings: DU-145, 48 h, read-out: GI; outline: as §2
[4] = system: PC-3; experiment: Growth inhibition of human PC3 cells at 10 uM after 48 hrs by SRB assay; settings: PC-3, 48 h, read-out: GI; outline: as §2
[5] = Growth inhibition of human UO31 cells at 10 uM after 48 hrs by SRB assay; settings: UO-31, 48 h, read-out: GI; outline: as §2
[6] = system: TK-10; experiment: Growth inhibition of human TK10 cells at 10 uM after 48 hrs by SRB assay; settings: TK-10, 48 h, read-out: GI; outline: as §2
[7] = system: SN12C; experiment: Growth inhibition of human SN12C cells at 10 uM after 48 hrs by SRB assay; settings: read-out: GI; outline: as §2
[8] = system: 786-0; experiment: Growth inhibition of human 786-0 cells at 10 uM after 48 hrs by SRB assay; settings: 786-0, 48 h, read-out: GI; outline: as §1
[9] = system: SK-OV-3; experiment: Growth inhibition of human SKOV3 cells at 10 uM after 48 hrs by SRB assay; settings: SK-OV-3, 48 h, read-out: GI; outline: as §2
[10] = Growth inhibition of human NCI-ADR-RES cells at 10 uM after 48 hrs by SRB assay; settings: read-out: GI; outline: as §2
[11] = Growth inhibition of human OVCAR5 cells at 10 uM after 48 hrs by SRB assay; settings: OVCAR-5, 48 h, read-out: GI; outline: as §2
[12] = Growth inhibition of human OVCAR3 cells at 10 uM after 48 hrs by SRB assay; settings: OVCAR-3, 48 h, read-out: GI; outline: as §2
[13] = system: IGROV-1; experiment: Growth inhibition of human IGROV1 cells at 10 uM after 48 hrs by SRB assay; settings: IGROV-1, 48 h, read-out: GI; outline: as §2
[14] = Growth inhibition of human UACC62 cells at 10 uM after 48 hrs by SRB assay; settings: UACC-62, 48 h, read-out: GI; outline: as §2
[15] = system: SK-MEL-5; experiment: Growth inhibition of human SK-MEL-5 cells at 10 uM after 48 hrs by SRB assay; settings: SK-MEL-5, 48 h, read-out: GI; outline: as §2
[16] = system: SK-MEL-2; experiment: Growth inhibition of human SK-MEL-2 cells at 10 uM after 48 hrs by SRB assay; settings: SK-MEL-2, 48 h, read-out: GI; outline: as §2
[17] = system: MDA-MB-435; experiment: Growth inhibition of human MDA-MB-435 cells at 10 uM after 48 hrs by SRB assay; settings: MDA-MB-435, 48 h, read-out: GI; outline: as §2
[18] = system: M14; experiment: Growth inhibition of human M14 cells at 10 uM after 48 hrs by SRB assay; settings: M14, 48 h, read-out: GI; outline: as §2
[19] = system: Malme-3M; experiment: Growth inhibition of human MALME-3M cells at 10 uM after 48 hrs by SRB assay; settings: read-out: GI; outline: as §2
[20] = Growth inhibition of human LOXIMVI cells at 10 uM after 48 hrs by SRB assay; settings: LOX IMVI, read-out: GI; outline: as §2
[21] = system: U-251; experiment: Growth inhibition of human U251 cells at 10 uM after 48 hrs by SRB assay; settings: U-251, 48 h, read-out: GI; outline: as §2
[22] = system: SNB-19; experiment: Growth inhibition of human SNB19 cells at 10 uM after 48 hrs by SRB assay; settings: SNB-19, 48 h, read-out: GI; outline: as §2
[23] = Growth inhibition of human SF539 cells at 10 uM after 48 hrs by SRB assay; settings: SF-539, 48 h, read-out: GI; outline: as §2
[24] = system: SW-620; experiment: Growth inhibition of human SW620 cells at 10 uM after 48 hrs by SRB assay; settings: SW-620, 48 h, read-out: GI; outline: as §2
[25] = Growth inhibition of human HCT15 cells at 10 uM after 48 hrs by SRB assay; settings: HCT-15, 48 h, read-out: GI; outline: as §2
[26] = system: HCT-116; experiment: Growth inhibition of human HCT116 cells at 10 uM after 48 hrs by SRB assay; settings: HCT-116, 48 h, read-out: GI; outline: as §2
[27] = Growth inhibition of human HCC2998 cells at 10 uM after 48 hrs by SRB assay; settings: HCC 2998, 48 h, read-out: GI; outline: as §2
[28] = system: COLO 205; experiment: Growth inhibition of human COLO205 cells at 10 uM after 48 hrs by SRB assay; settings: COLO 205, 48 h, read-out: GI; outline: as §1
[29] = system: NCI-H522; experiment: Growth inhibition of human NCI-H522 cells at 10 uM after 48 hrs by SRB assay; settings: NCI-H522, 48 h, read-out: GI; outline: as §2
[30] = system: NCI-H460; experiment: Growth inhibition of human NCI-H460 cells at 10 uM after 48 hrs by SRB assay; settings: NCI-H460, 48 h, read-out: GI; outline: as §2
[31] = system: NCI-H322M; experiment: Growth inhibition of human NCI-H322M cells at 10 uM after 48 hrs by SRB assay; settings: read-out: GI; outline: as §2
[32] = Growth inhibition of human HOP92 cells at 10 uM after 48 hrs by SRB assay; settings: HOP-92, 48 h, read-out: GI; outline: as §2
[33] = system: NCI-H226; experiment: Growth inhibition of human NCI-H226 cells at 10 uM after 48 hrs by SRB assay; settings: NCI-H226, 48 h, read-out: GI; outline: as §2
[34] = system: HOP-62; experiment: Growth inhibition of human HOP62 cells at 10 uM after 48 hrs by SRB assay; settings: HOP-62, 48 h, read-out: GI; outline: as §2
[35] = Growth inhibition of human EKVX cells at 10 uM after 48 hrs by SRB assay; settings: read-out: GI; outline: as §2
[36] = system: SR; experiment: Growth inhibition of human SR cells at 10 uM after 48 hrs by SRB assay; settings: read-out: GI; outline: as §2
[37] = system: K562; experiment: Growth inhibition of human K562 cells at 10 uM after 48 hrs by SRB assay; settings: K562, 48 h, read-out: GI; outline: as §2
[38] = system: CCRF-CEM; experiment: Growth inhibition of human CCRF-CEM cells at 10 uM after 48 hrs by SRB assay; settings: read-out: GI; outline: as §1
[39] = Growth inhibition of human OVCAR8 cells at 10 uM after 48 hrs by SRB assay; settings: OVCAR-8, 48 h, read-out: GI; outline: as §2

SMILES	inhibition of growth at 10 µM [1]	inhibition of growth at 10 µM [2]	inhibition of growth at 10 µM [3]	inhibition of growth at 10 µM [4]	inhibition of growth at 10 µM [5]	inhibition of growth at 10 µM [6]	inhibition of growth at 10 µM [7]	inhibition of growth at 10 µM [8]	inhibition of growth at 10 µM [9]	inhibition of growth at 10 µM [10]	inhibition of growth at 10 µM [11]	inhibition of growth at 10 µM [12]	inhibition of growth at 10 µM [13]	inhibition of growth at 10 µM [14]	inhibition of growth at 10 µM [15]	inhibition of growth at 10 µM [16]	inhibition of growth at 10 µM [17]	inhibition of growth at 10 µM [18]	inhibition of growth at 10 µM [19]	inhibition of growth at 10 µM [20]	also measured
Cc1ccc(C2=Nc3ccc(Cl)cc3C3=NNCC(=O)NN23)cc1	< 10%	11%	< 10%	< 10%	18%	< 10%	< 10%	< 10%	< 10%	< 10%	< 10%	< 10%	< 10%	< 10%	< 10%	< 10%	< 10%	< 10%	< 10%	< 10%	inhibition of growth at 10 µM [21]: < 10%; inhibition of growth at 10 µM [22]: < 10%; inhibition of growth at 10 µM [23]: < 10%; inhibition of growth at 10 µM [24]: < 10%; inhibition of growth at 10 µM [25]: < 10%; inhibition of growth at 10 µM [26]: < 10%; inhibition of growth at 10 µM [27]: < 10%; inhibition of growth at 10 µM [28]: < 10%; inhibition of growth at 10 µM [29]: < 10%; inhibition of growth at 10 µM [30]: < 10%; inhibition of growth at 10 µM [31]: < 10%; inhibition of growth at 10 µM [32]: < 10%; inhibition of growth at 10 µM [33]: < 10%; inhibition of growth at 10 µM [34]: < 10%; inhibition of growth at 10 µM [35]: 12%; inhibition of growth at 10 µM [36]: < 10%; inhibition of growth at 10 µM [37]: < 10%; inhibition of growth at 10 µM [38]: < 10%; inhibition of growth at 10 µM [39]: < 10%
Cc1ccc(C(=O)Nc2ccc(Cl)cc2C(=O)NCc2ccccc2)cc1	< 10%	< 10%	< 10%	24%	24%	< 10%	< 10%	< 10%	< 10%	28%	< 10%	< 10%	16%	30%	22%	49%	98%	26%	12%	21%	inhibition of growth at 10 µM [21]: 19%; inhibition of growth at 10 µM [22]: < 10%; inhibition of growth at 10 µM [23]: 16%; inhibition of growth at 10 µM [24]: 42%; inhibition of growth at 10 µM [25]: 43%; inhibition of growth at 10 µM [26]: 11%; inhibition of growth at 10 µM [27]: 14%; inhibition of growth at 10 µM [28]: < 10%; inhibition of growth at 10 µM [29]: 47%; inhibition of growth at 10 µM [30]: < 10%; inhibition of growth at 10 µM [31]: < 10%; inhibition of growth at 10 µM [32]: < 10%; inhibition of growth at 10 µM [33]: < 10%; inhibition of growth at 10 µM [34]: 12%; inhibition of growth at 10 µM [35]: 20%; inhibition of growth at 10 µM [36]: 63%; inhibition of growth at 10 µM [37]: 70%; inhibition of growth at 10 µM [38]: 27%; inhibition of growth at 10 µM [39]: 13%
